Laboratory results as given in ChEMBL document CHEMBL4387709, “Discovery of Quinoline Analogues as Potent Antivirals against Enterovirus D68 (EV-D68)” (J Med Chem, 2019).

Legend:
RD = assay: Cytotoxicity against human RD cells after 3 days by neutral red dye-based photometric method; type: cell-based; settings: rd, 72 h
[1] = Selectivity index, ratio of CC50 for human RD cells to EC50 for Enterovirus D68 US/KY/14-18953 infected in human RD cells; type: toxicity, cell-based; settings: read-out: Ratio CC50/EC50
enterovirus D68 = assay: Antiviral activity against Enterovirus D68 US/KY/14-18953 infected in human RD cells assessed as inhibition of virus-induced cytopathic effect incubated for 5 mins under shaking condition and measured after 3 days by neutral red dye-based photometric method; type: functional, organism-based; settings: Enterovirus D, US/KY/14-18953, RD
Procedure, shortened: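 RD cells seeded one day ahead to ~90% confluence, PBS (Mg/Ca) wash, infected at ~MOI 0.01 with EV-D68 in DMEM/2% FBS/30 mM MgCl2 at 33 °C, 5% CO2. Compounds and 1% P/S added after 1 h. Plates shaken ~5 min, held 3 days, viable cells stained with neutral red (66 µg/ml), A540 read. EC50 from dose-response fits, triplicates.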

CCC(C)Oc1cc(C(=O)NCCN(CC)CC)c2ccccc2n1 (centres undefined)
CC50 (RD): 15.7 µM
selectivity ratio [1]: 5.6
EC50 (enterovirus D68): 2.8 µM

CCN(CC)CCNC(=O)c1cc(-c2ccc(COC)cc2)nc2ccccc12
CC50 (RD): 46.6 µM
selectivity ratio [1]: 2.7
EC50 (enterovirus D68): 17.4 µM

O=C(NC1CN2CCC1CC2)c1cc(-c2ccccc2)nc2ccccc12 (centres undefined)
CC50 (RD): 46.5 µM
selectivity ratio [1]: 13.3
EC50 (enterovirus D68): 3.5 µM

CCN(CC)CCNC(=O)c1cc(-c2cnc(OC)nc2)nc2ccccc12
CC50 (RD): 174 µM
selectivity ratio [1]: 2
EC50 (enterovirus D68): 87.6 µM

CCN(CC)CCNC(=O)c1cc(-c2ccccc2)nc2ccc(F)cc12
CC50 (RD): 24.9 µM
selectivity ratio [1]: 19.2
EC50 (enterovirus D68): 1.3 µM

CCN(CC)CCNC(=O)c1cc(-c2cccc(OC)c2)nc2ccccc12
CC50 (RD): 36.5 µM
selectivity ratio [1]: 22.8
EC50 (enterovirus D68): 1.6 µM

CCN(CC)CCNC(=O)c1cc(OCC2CC2)nc2ccccc12
CC50 (RD): 38.5 µM
selectivity ratio [1]: 5.4
EC50 (enterovirus D68): 7.1 µM

CCN(CC)CCNC(=O)c1cc(-c2ccc3c(c2)OCCO3)nc2ccccc12
CC50 (RD): 49.9 µM
selectivity ratio [1]: 5.5
EC50 (enterovirus D68): 9 µM

O=C(NCCCn1ccnc1)c1cc(-c2cccs2)nc2ccccc12
CC50 (RD): 55.7 µM
selectivity ratio [1]: 6.3
EC50 (enterovirus D68): 8.9 µM

NNC(=O)c1cc(-c2cccs2)nc2ccccc12
CC50 (RD): > 100 µM
selectivity ratio [1]: > 8.4
EC50 (enterovirus D68): 11.9 µM

CCN(CC)CCNC(=O)c1cc(-c2ccc(CN3CCOCC3)cc2)nc2ccccc12
CC50 (RD): 79.2 µM
EC50 (enterovirus D68): > 80 µM

CCN(CC)CCNC(=O)c1cc(-c2ccsc2)nc2ccccc12
CC50 (RD): 46.9 µM
selectivity ratio [1]: 46.9
EC50 (enterovirus D68): 1 µM

CCN(CC)CCNC(=O)c1cc(OCc2ccccc2)nc2ccccc12
CC50 (RD): 13.5 µM
selectivity ratio [1]: 12.3
EC50 (enterovirus D68): 1.1 µM

CC(C)Oc1cc(C(=O)NCCN2CCN(C)CC2)c2ccccc2n1
CC50 (RD): 88.8 µM
selectivity ratio [1]: 3.4
EC50 (enterovirus D68): 25.9 µM

CN(C)c1ccc(NC(=O)c2cc(-c3ccccc3)nc3ccccc23)cc1
CC50 (RD): > 350 µM
selectivity ratio [1]: > 3.5
EC50 (enterovirus D68): > 100 µM

CCN(CC)CCNC(=O)c1cc(OC2CCCC2)nc2ccccc12
CC50 (RD): 11.7 µM
selectivity ratio [1]: 1.7
EC50 (enterovirus D68): 6.8 µM

CC(C)Oc1cc(C(=O)NC2CCN(C)CC2)c2ccccc2n1
CC50 (RD): 101 µM
selectivity ratio [1]: 5.7
EC50 (enterovirus D68): 17.8 µM

CCN(CC)CCNC(=O)c1cc(OC(C)C)nc2ccccc12
CC50 (RD): 111 µM
selectivity ratio [1]: 44.5
EC50 (enterovirus D68): 2.5 µM

CCN(CC)CCNC(=O)c1cc(-c2ccccc2)nc2ccccc12
CC50 (RD): 45.1 µM
selectivity ratio [1]: 56.4
EC50 (enterovirus D68): 0.8 µM

CCOCCOc1cc(C(=O)NCCN(CC)CC)c2ccccc2n1
CC50 (RD): 144 µM
selectivity ratio [1]: 11.8
EC50 (enterovirus D68): 12.2 µM

COc1ccc2nc(-c3ccccc3)cc(C(=O)NCCN(C)C)c2c1
CC50 (RD): 31.8 µM
selectivity ratio [1]: 3.9
EC50 (enterovirus D68): 8.1 µM

NNC(=O)c1cc(-c2ccccc2)nc2ccccc12
CC50 (RD): > 300 µM
selectivity ratio [1]: > 3
EC50 (enterovirus D68): 100 µM

CCN(CC)CCCNC(=O)c1cc(-c2ccccc2)nc2ccccc12
CC50 (RD): 45.4 µM
selectivity ratio [1]: 4.7
EC50 (enterovirus D68): 9.6 µM

CCN(CC)CCNC(=O)c1cc(OC)nc2ccccc12
CC50 (RD): > 250 µM
selectivity ratio [1]: > 4.8
EC50 (enterovirus D68): 52.5 µM

CCN(CC)CCNC(=O)c1cc(-c2ccn[nH]2)nc2ccccc12
CC50 (RD): 132 µM
selectivity ratio [1]: 6.8
EC50 (enterovirus D68): 19.4 µM

CCN(CC)CCNC(=O)c1cc(-c2c(C)noc2C)nc2ccccc12
CC50 (RD): 129 µM
EC50 (enterovirus D68): > 50 µM

CC(C)Oc1cc(C(=O)NCCCN(C)C)c2ccccc2n1
CC50 (RD): 122 µM
selectivity ratio [1]: 10.7
EC50 (enterovirus D68): 11.4 µM

CCN(CC)CCNC(=O)c1cc(-c2ccc(-c3ccccc3)cc2)nc2ccccc12
CC50 (RD): 9.8 µM
EC50 (enterovirus D68): > 10 µM

CN(C)CCCNC(=O)c1cc(-c2ccccc2)nc2ccccc12
CC50 (RD): 44.9 µM
selectivity ratio [1]: 12.8
EC50 (enterovirus D68): 3.5 µM

CN(C)CCCNC(=O)c1cc(-c2cccs2)nc2ccccc12
CC50 (RD): 40.5 µM
selectivity ratio [1]: 57.9
EC50 (enterovirus D68): 0.7 µM

CCN(CC)CCNC(=O)c1cc(-c2ccccc2)nc2ccc(OC)cc12
CC50 (RD): 27.5 µM
selectivity ratio [1]: 2.2
EC50 (enterovirus D68): 12.3 µM

CCN(CC)CCNC(=O)c1cc(-c2ccc(OC)cc2)nc2ccccc12
CC50 (RD): 31.6 µM
selectivity ratio [1]: 13.2
EC50 (enterovirus D68): 2.4 µM

CCOc1cc(C(=O)NCCN(CC)CC)c2ccccc2n1
CC50 (RD): 165 µM
selectivity ratio [1]: 27.9
EC50 (enterovirus D68): 5.9 µM

CC(C)Oc1cc(C(=O)NCCN2CCCC2)c2ccccc2n1
CC50 (RD): 36.9 µM
selectivity ratio [1]: 21.7
EC50 (enterovirus D68): 1.7 µM

Cc1ccc2c(c1)c1c3n2CCNC3CCC1 (centres undefined)
CC50 (RD): 19 µM
EC50 (enterovirus D68): 8.4 µM

O=C(NCCN1CCCC1)c1cc(-c2ccccc2)nc2ccccc12
CC50 (RD): 46.7 µM
selectivity ratio [1]: 117
EC50 (enterovirus D68): 0.4 µM

CCN(CC)CCNC(=O)c1cc(-c2ccc3c(c2)CCO3)nc2ccccc12
CC50 (RD): 29.5 µM
selectivity ratio [1]: 18.4
EC50 (enterovirus D68): 1.6 µM

CCN(CC)CCNC(=O)c1cc(-c2ccnn2C)nc2ccccc12
CC50 (RD): 133 µM
selectivity ratio [1]: 3.7
EC50 (enterovirus D68): 36.3 µM

CCN(CC)CCNC(=O)c1cc(OCC(F)(F)F)nc2ccccc12
CC50 (RD): 33.1 µM
selectivity ratio [1]: 9.5
EC50 (enterovirus D68): 3.5 µM

CC(C)Oc1cc(C(=O)N2CCN(C)CC2)c2ccccc2n1
CC50 (RD): > 300 µM
EC50 (enterovirus D68): > 100 µM

CCN(CC)CCNC(=O)c1cc(-c2ccoc2)nc2ccccc12
CC50 (RD): 122 µM
selectivity ratio [1]: 81.7
EC50 (enterovirus D68): 1.5 µM

CCN(CC)CCNC(=O)c1cc(-c2cnc(N(C)C)nc2)nc2ccccc12
CC50 (RD): 74.2 µM
selectivity ratio [1]: 3
EC50 (enterovirus D68): 24.6 µM

CC(C)Oc1cc(C(=O)NCCN)c2ccccc2n1
CC50 (RD): 149 µM
selectivity ratio [1]: 42.5
EC50 (enterovirus D68): 3.5 µM

CCN(CC)CCNC(=O)c1cc(-c2ccc(Cl)s2)nc2ccccc12
CC50 (RD): 6.1 µM
selectivity ratio [1]: 7.6
EC50 (enterovirus D68): 0.8 µM

CCN(CC)CCNC(=O)c1cc(-c2cccs2)nc2ccccc12
CC50 (RD): 37.4 µM
selectivity ratio [1]: 62.3
EC50 (enterovirus D68): 0.6 µM

CCN(CC)CCNC(=O)c1cc(-c2ccccc2OC)nc2ccccc12
CC50 (RD): 75.9 µM
selectivity ratio [1]: 5.5
EC50 (enterovirus D68): 13.9 µM

N=C(N)NC(=O)c1cc(-c2ccccc2)nc2ccccc12
CC50 (RD): > 250 µM
selectivity ratio [1]: > 7.2
EC50 (enterovirus D68): 34.7 µM

CCN(CC)CCNC(=O)c1cc(/C=C/c2ccccc2)nc2ccccc12
CC50 (RD): 11.5 µM
selectivity ratio [1]: 14.4
EC50 (enterovirus D68): 0.8 µM

CC(C)Oc1cc(C(=O)NCCN(C)C)c2ccccc2n1
CC50 (RD): 38.5 µM
selectivity ratio [1]: 22.6
EC50 (enterovirus D68): 1.7 µM

CN(C)CCNC(=O)c1cc(-c2ccccc2)nc2ccc(Cl)cc12
CC50 (RD): 14.3 µM
selectivity ratio [1]: 11.9
EC50 (enterovirus D68): 1.2 µM

CCN(CC)CCNC(=O)c1cc(-c2cnn(C)c2)nc2ccccc12
CC50 (RD): 251 µM
EC50 (enterovirus D68): > 100 µM

CN(C)CCNC(=O)c1cc(-c2ccccc2)nc2ccc(F)cc12
CC50 (RD): 38.8 µM
selectivity ratio [1]: 64.7
EC50 (enterovirus D68): 0.6 µM

CCC(CC)Oc1cc(C(=O)NCCN(CC)CC)c2ccccc2n1
CC50 (RD): 9.5 µM
EC50 (enterovirus D68): > 10 µM

CC(C)Oc1cc(C(=O)NCCN2CCOCC2)c2ccccc2n1
CC50 (RD): > 250 µM
selectivity ratio [1]: > 14.3
EC50 (enterovirus D68): 17.5 µM

CCN(CC)CCNC(=O)c1cc(-c2ccccc2)nc2ccc(Cl)cc12
CC50 (RD): 13.5 µM
selectivity ratio [1]: 7.1
EC50 (enterovirus D68): 1.9 µM

CCCOc1cc(C(=O)NCCN(CC)CC)c2ccccc2n1
CC50 (RD): 46.7 µM
selectivity ratio [1]: 9.5
EC50 (enterovirus D68): 4.9 µM

CCN(CC)CCNC(=O)c1cc(-c2ccncc2)nc2ccccc12
CC50 (RD): 174 µM
selectivity ratio [1]: 26.3
EC50 (enterovirus D68): 6.6 µM
